Test results published in ChEMBL document CHEMBL2375290, “Nonclassical antifolates, part 3: synthesis, biological evaluation and molecular modeling study of some new 2-heteroarylthio-quinazolin-4-ones” (Eur J Med Chem, 2013).
≈ marks a conversion by molar mass, not a printed value.

Assays:
[1] = molecular target: T1, Dihydrofolate reductase (Bos taurus, UniProt P00376); test: Inhibition of bovine DHFR after 2 mins by spectrophotometry
T1 sequence (P00376 whole entry): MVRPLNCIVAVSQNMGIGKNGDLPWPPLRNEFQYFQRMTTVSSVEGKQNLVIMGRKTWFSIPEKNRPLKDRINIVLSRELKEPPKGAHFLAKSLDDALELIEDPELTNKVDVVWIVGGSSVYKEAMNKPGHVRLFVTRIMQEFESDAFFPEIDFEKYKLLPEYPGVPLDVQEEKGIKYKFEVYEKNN

[2] = system: Micrococcus luteus; test: Antimicrobial activity against Micrococcus luteus at 200 ug after 24 hrs by agar disc diffusion method; assay type: functional; details: read-out: DIZ
[3] = system: Escherichia coli; test: Antimicrobial activity against Escherichia coli at 200 ug after 24 hrs by agar disc diffusion method; assay type: functional; details: read-out: DIZ
[4] = system: Pseudomonas aeruginosa; test: Antimicrobial activity against Pseudomonas aeruginosa at 200 ug after 24 hrs by agar disc diffusion method; assay type: functional; details: read-out: DIZ
[5] = system: Bacillus subtilis; test: Antimicrobial activity against Bacillus subtilis at 200 ug after 24 hrs by agar disc diffusion method; assay type: functional; details: read-out: DIZ
[6] = system: Staphylococcus aureus; test: Antimicrobial activity against Staphylococcus aureus at 200 ug after 24 hrs by agar disc diffusion method; assay type: functional; details: read-out: DIZ
[7] = system: Bacillus subtilis; test: Antimicrobial activity against Bacillus subtilis after 24 hrs by micro-dilution susceptibility method; assay type: functional
Method in brief: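 Broth microdilution in Müller-Hinton broth against S. aureus IFO 3060, B. subtilis IFO 3007, E. coli IFO 3301 and P. aeruginosa IFO 3448. These are the same standard strains used in the disc-diffusion primary screen. Compounds were solubilized in DMSO. MIC recorded as the minimal inhibitory concentration.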

With `CCOC(=O)c1nc(N)sc1Sc1nc2cc(OC)c(OC)cc2c(=O)n1Cc1ccccc1` as the compound, how does the IC50 [1] read?
Its IC50 is 2 µM.

And the zone of inhibition at 200 µg/disc [2]?
Its zone of inhibition at 200 µg/disc is 8 mm.

What about the zone of inhibition at 200 µg/disc [3] of the same compound?
The zone of inhibition at 200 µg/disc was 8 mm.

What about the zone of inhibition at 200 µg/disc [4] of the same compound?
The zone of inhibition at 200 µg/disc was 8 mm.

And the zone of inhibition at 200 µg/disc [5]?
The zone of inhibition at 200 µg/disc was 20 mm.

What about the zone of inhibition at 200 µg/disc [6] of the same compound?
Its zone of inhibition at 200 µg/disc is 18 mm.

What does the source list for `Cc1ccc2nc(Sc3cc([N+](=O)[O-])ccc3C(=O)O)n(-c3ccccc3)c(=O)c2c1`?
IC50 [1]: 10 µM; zone of inhibition at 200 µg/disc [2]: 8 mm; zone of inhibition at 200 µg/disc [3]: 8 mm; zone of inhibition at 200 µg/disc [4]: 8 mm; zone of inhibition at 200 µg/disc [5]: 8 mm; zone of inhibition at 200 µg/disc [6]: 8 mm

`O=C(O)c1ccc([N+](=O)[O-])cc1Sc1nc2ccc(Cl)cc2c(=O)n1Cc1ccccc1` was tested. Which IC50 [1] did it give?
Its IC50 is 8 µM.

And the zone of inhibition at 200 µg/disc [2]?
Its zone of inhibition at 200 µg/disc is 8 mm.

What about the zone of inhibition at 200 µg/disc [3] of the same compound?
Its zone of inhibition at 200 µg/disc is 8 mm.

What about the zone of inhibition at 200 µg/disc [4] of the same compound?
The zone of inhibition at 200 µg/disc was 8 mm.

What about the zone of inhibition at 200 µg/disc [5] of the same compound?
Its zone of inhibition at 200 µg/disc is 15 mm.

What about the zone of inhibition at 200 µg/disc [6] of the same compound?
The zone of inhibition at 200 µg/disc was 8 mm.

For `CCOC(=O)c1nc(N)sc1Sc1nc2ccc(Cl)cc2c(=O)n1-c1ccccc1`, which IC50 [1] is on record?
Its IC50 is 3 µM.

What about the zone of inhibition at 200 µg/disc [2] of the same compound?
The zone of inhibition at 200 µg/disc was 8 mm.

What about the zone of inhibition at 200 µg/disc [3] of the same compound?
Its zone of inhibition at 200 µg/disc is 8 mm.

What about the zone of inhibition at 200 µg/disc [4] of the same compound?
The zone of inhibition at 200 µg/disc was 8 mm.

What about the zone of inhibition at 200 µg/disc [5] of the same compound?
The zone of inhibition at 200 µg/disc was 8 mm.

What about the zone of inhibition at 200 µg/disc [6] of the same compound?
The zone of inhibition at 200 µg/disc was 8 mm.

Which IC50 [1] does the source give for `O=C(O)c1ccc([N+](=O)[O-])cc1Sc1nc2ccc(Cl)cc2c(=O)n1-c1ccccc1` here?
Its IC50 is 10 µM.

And the zone of inhibition at 200 µg/disc [2]?
Its zone of inhibition at 200 µg/disc is 8 mm.

And the MIC [7]?
The MIC was 4 µg/mL (≈ 8.81 µM).

What about the zone of inhibition at 200 µg/disc [3] of the same compound?
Its zone of inhibition at 200 µg/disc is 8 mm.

What about the zone of inhibition at 200 µg/disc [4] of the same compound?
Its zone of inhibition at 200 µg/disc is 8 mm.

What about the zone of inhibition at 200 µg/disc [5] of the same compound?
The zone of inhibition at 200 µg/disc was 20 mm.

What about the zone of inhibition at 200 µg/disc [6] of the same compound?
The zone of inhibition at 200 µg/disc was 14 mm.

Which results are given for `COc1cc2nc(Sc3cc([N+](=O)[O-])ccc3C(=O)O)n(Cc3ccccc3)c(=O)c2cc1OC`?
IC50 [1]: 3 µM; zone of inhibition at 200 µg/disc [2]: 8 mm; zone of inhibition at 200 µg/disc [3]: 8 mm; zone of inhibition at 200 µg/disc [4]: 8 mm; zone of inhibition at 200 µg/disc [5]: 8 mm; zone of inhibition at 200 µg/disc [6]: 18 mm
